Measured values from ChEMBL document CHEMBL1687824, “Overexpression of patA and patB, which encode ABC transporters, is associated with fluoroquinolone resistance in clinical isolates of Streptococcus pneumoniae” (2011).

Key:
Type in all cases: functional
[1] = system: Streptococcus pneumoniae; assay: Antibacterial activity against dye-resistant Streptococcus pneumoniae M46 DR overexpressing patA, patB by standardized agar doubling dilution method in presence of 50 uM sodium orthovanadate efflux pump inhibitor
Procedure, shortened: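 MICs were determined by BSAC agar doubling dilution in the presence of sodium orthovanadate at 50 μM. Cultures were grown in BHI broth for 24 h at 37°C in 5% CO2, with R6 as control. Synergy was defined as an MIC reduction of ≥2 dilutions with the inhibitor present.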

[2] = system: Streptococcus pneumoniae; assay: Antibacterial activity against fluoroquinolone, dye-susceptible Streptococcus pneumoniae M295 S overexpressing patA, patB by standardized agar doubling dilution method in presence of 20 ug/ml reserpine efflux pump inhibitor
Procedure, shortened: (§1)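 MIC by agar doubling dilution following BSAC guidelines. Strains grown in brain heart infusion broth 24 h at 37°C in 5% CO2. Where an efflux pump inhibitor applies, MIC redetermined with reserpine at 20 μg/ml or sodium orthovanadate at 50 μM. Synergy taken as a fall in MIC of ≥2 dilutions with inhibitor present. Dye resistance defined relative to R6 (both dyes ≥2 dilutions higher).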

[3] = system: Streptococcus pneumoniae; assay: Antibacterial activity against wild type Streptococcus pneumoniae R6 by standardized agar doubling dilution method in presence of 20 ug/ml reserpine efflux pump inhibitor; procedure, shortened: as §1

With `CC[n+]1c(-c2ccccc2)c2cc(N)ccc2c2ccc(N)cc21.[Br-]` [HOMIDIUM BROMIDE] the MIC [1] was 1 µg/mL, the MIC [2] was 0.25 µg/mL and the MIC [3] was 0.3 µg/mL.
